The source made the active and inactive calls. No cut-off for these calls is given here.
Key:
[1] = AUClast in ICR mouse at 15 mg/kg, ip administered as single dose measured upto 8 hrs by LC-MS/MS analysis; type: ADME, organism-based; set-up: route intraperitoneal, dose 15 mg/kg, time <=8; conditions: in vivo
Outline: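 Male ICR mice (30 g) given a single i.p. bolus of 15 mg/kg in corn oil. Blood taken by orbital collection into K3EDTA tubes at 0.08, 0.17, 0.5, 1, 2, 4 and 8 h, three animals per time point, giving a composite profile. Plasma proteins were precipitated with acetonitrile and analysed by LC-MS/MS. Parameters were derived by non-compartmental analysis.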

[2] = Induction in caspase-mediated apoptosis in human NB4-DR1 cells assessed as early apoptotic cells at 50 uM incubated for 24 hrs by Annexin V-FITC/propidium iodide staining based flow cytometry analysis (reference value: 1.43%); type: functional
[3] = Induction in caspase-mediated apoptosis in human NB-4 cells assessed as necrotic cells at 12.5 uM incubated for 24 hrs by Annexin V-FITC/Propidium iodide staining based flow cytometry analysis (reference value: 0.352%); type: functional
[4] = Induction in caspase-mediated apoptosis in human NB-4 cells assessed as early apoptotic cells at 12.5 uM incubated for 24 hrs in presence of Z-VAD-FMK by Annexin V-FITC/propidium iodide staining based flow cytometry analysis (reference value: 1.84%); type: functional
[5] = Induction in caspase-mediated apoptosis in human NB-4 cells assessed as viable cells at 25 uM incubated for 24 hrs by Annexin V-FITC/propidium iodide staining based flow cytometry analysis (reference value: 96.6%); type: functional; conditions: read-out: Activity
[6] = Induction in caspase-mediated apoptosis in human NB4-DR1 cells assessed as early apoptosis cells at 25 uM incubated for 24 hrs in presence of Z-VAD-FMK by Annexin V-FITC/propidium iodide staining based flow cytometry analysis (reference value: 0.875%); type: functional
[7] = Induction in caspase-mediated apoptosis in human NB4-DR1 cells assessed as late apoptotic cells at 25 uM incubated for 24 hrs by Annexin V-FITC/propidium iodide staining based flow cytometry analysis (reference value: 1.47%); type: functional
[8] = Induction in caspase-mediated apoptosis in human NB-4 cells assessed as early apoptotic cells at 100 uM incubated for 24 hrs by Annexin V-FITC/propidium iodide staining based flow cytometry analysis (reference value: 2.02%); type: functional
[9] = Induction in caspase-mediated apoptosis in human NB4-DR1 cells assessed as necrotic cells at 12.5 uM incubated for 24 hrs by Annexin V-FITC/propidium iodide staining based flow cytometry analysis (reference value: 0.19%); type: functional
[10] = Induction in caspase-mediated apoptosis in human NB4-DR1 cells assessed as necrotic cells at 25 uM incubated for 24 hrs in presence of Z-VAD-FMK by Annexin V-FITC/propidium iodide staining based flow cytometry analysis (reference value: 0.223%); type: functional
[11] = Induction in caspase-mediated apoptosis in human NB4-DR1 cells assessed as viable cells at 100 uM incubated for 24 hrs by Annexin V-FITC/propidium iodide staining based flow cytometry analysis (reference value: 96.9%); type: functional; conditions: read-out: Activity
[12] = Induction in caspase-mediated apoptosis in human NB4-DR1 cells assessed as necrotic cells at 50 uM incubated for 24 hrs by Annexin V-FITC/propidium iodide staining based flow cytometry analysis (reference value: 0.19%); type: functional
[13] = Induction in caspase-mediated apoptosis in human NB-4 cells assessed as necrotic cells at 50 uM incubated for 24 hrs in presence of Z-VAD-FMK by Annexin V-FITC/propidium iodide staining based flow cytometry analysis (reference value: 0.167%); type: functional
[14] = Induction in caspase-mediated apoptosis in human NB4-DR1 cells assessed as necrotic cells at 100 uM incubated for 24 hrs in presence of Z-VAD-FMK by Annexin V-FITC/propidium iodide staining based flow cytometry analysis (reference value: 0.223%); type: functional
[15] = Induction in caspase-mediated apoptosis in human NB4-DR1 cells assessed as late apoptotic cells at 12.5 uM incubated for 24 hrs by Annexin V-FITC/propidium iodide staining based flow cytometry analysis (reference value: 1.47%); type: functional
[16] = Cytotoxicity against HUVEC assessed as cell viability at 100 uM incubated for 24 hrs by CCK-8 assay relative to control; type: cell-based; conditions: human, read-out: Activity
Outline: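 HUVEC and LO2 normal cells were cultured in RPMI-1640 or DMEM with 10% FBS at 37 °C, 5% CO2, and seeded at 3 × 10^4 cells/well. They were exposed for 24 h to graded concentrations. CCK-8 incubation was 3 h at 37 °C, with A450 read and viability expressed versus untreated control. Three independent experiments, mean ± SEM.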

[17] = Induction in caspase-mediated apoptosis in human NB-4 cells assessed as viable cells at 100 uM incubated for 24 hrs by Annexin V-FITC/propidium iodide staining based flow cytometry analysis (reference value: 96.6%); type: functional; conditions: read-out: Activity
[18] = Induction in caspase-mediated apoptosis in human NB-4 cells assessed as viable cells at 50 uM incubated for 24 hrs in presence of Z-VAD-FMK by Annexin V-FITC/propidium iodide staining based flow cytometry analysis (reference value: 96.8%); type: functional; conditions: read-out: Activity
[19] = Induction in caspase-mediated apoptosis in human NB4-DR1 cells assessed as necrotic cells at 12.5 uM incubated for 24 hrs in presence of Z-VAD-FMK by Annexin V-FITC/propidium iodide staining based flow cytometry analysis (reference value: 0.223%); type: functional
[20] = Induction in caspase-mediated apoptosis in human NB-4 cells assessed as late apoptotic cells at 25 uM incubated for 24 hrs in presence of Z-VAD-FMK by Annexin V-FITC/propidium iodide staining based flow cytometry analysis (reference value: 1.15%); type: functional
[21] = tested on: NB-4; assay: Effect on glycogen synthase phosphorylation in human NB-4 cells assessed as reduction in ratio of p-GS to GS measured after 24 hrs by Western blot analysis; type: functional, cell-based
Outline: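 NB4 and NB4-R1 cells were treated 24 h at several concentrations and lysed in RIPA. Equal protein was immunoblotted for phospho-glycogen synthase (Ser641), total GS and β-actin, with ECL detection. Band densities were quantified as the p-GS/GS ratio. n = 3, mean ± SEM.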

[22] = tested on: NB-4; assay: Antitumor activity against human NB-4 cells xenografted in BALB/c nude mouse assessed as tumor growth inhibition at 15 mg/kg/day, ip administered for 2 weeks relative to control; type: functional; conditions: NB-4, ip, 336 h, read-out: TGI
Outline: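 Female Balb/c nude mice, 4 weeks old, received 2 × 10^6 NB4 cells s.c. in the right flank. Once tumours reached about 0.5 cm diameter, mice were randomised to corn-oil vehicle or drug in corn oil (n = 5). Dosing was 15 mg/kg/d i.p. once daily for 2 weeks. Caliper volume (length × width²)/2 was taken every other day, and tumours were excised and weighed at the end.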

[23] = Induction in caspase-mediated apoptosis in human NB-4 cells assessed as necrotic cells at 100 uM incubated for 24 hrs in presence of Z-VAD-FMK by Annexin V-FITC/propidium iodide staining based flow cytometry analysis (reference value: 0.167%); type: functional
[24] = Induction in caspase-mediated apoptosis in human NB4-DR1 cells assessed as viable cells at 50 uM incubated for 24 hrs in presence of Z-VAD-FMK by Annexin V-FITC/propidium iodide staining based flow cytometry analysis (reference value: 96.4%); type: functional; conditions: read-out: Activity

- AUC(0-t) at 8 h [1]: 3500 ng·h/mL
SMILES: C=CC(=O)N1C(=O)CC(c2ccc(F)cc2)Sc2ccccc21 (centres undefined)
- Activity [2]: 1.92%
- Activity [3]: 6.13%
- Activity [4]: 4.58%
- viability at 25 µM [5]: 36.4%
- Activity [6]: 1.04%
- Activity [7]: 14.8%
- Activity [8]: 4.21%
- Activity [9]: 0.508%
- Activity [10]: 0.485%
- viability at 100 µM [11]: 42.7%
- Activity [12]: 2.29%
- Activity [13]: 1.52%
- Activity [14]: 1.4%
- Activity [15]: 5.54%
- viability at 24 h, 100 µM [16]: > 70%
- viability at 100 µM [17]: 5.94%
- viability at 50 µM [18]: 78.6%
- Activity [19]: 0.332%
- Activity [20]: 11.2%
- Activity [21]: Active
- inhibition in vivo at 15 mg/kg/day [22]: 76%
- Activity [23]: 2.88%
- viability at 50 µM [24]: 91.3%

Reference: ChEMBL document CHEMBL5036319, “Discovery of Novel Benzothiazepinones as Irreversible Covalent Glycogen Synthase Kinase 3β Inhibitors for the Treatment of Acute Promyelocytic Leukemia” (J Med Chem, 2021)
